# Assay results: the RNAGym collection of RNA variant scans (doi:10.1101/gad.245936.114)
# This sample holds only a part of the variants without activity.
# B1: tRNA (parent)
# chain: CUCUCGGUAGCCAAGUUGGUUUAAGGCGCAAGACUUUAAUUUAUCACUACGAAAUCUUGAGAUCGGGCGUUCGACUCGCCCCCGGGAGAUUUUUUCCUCGAGCAA
# Variants of: B1
# Assay: nonsense suppression (GFP-seq) (ratio to wild type); higher = more function; SUP4oc tRNA, yeast GFP reporter sort-seq
# In short: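 Each variant's nonsense suppression (GFPSEQ) is a cell-share-weighted bin median GFP/RFP relative to the unmutated parent tRNA. Yeast with genome-integrated tRNA variants from a ~3% random-mutation library, a galactose-driven GFP ochre reporter and RFP were grown in raffinose/galactose medium with 80 mg/L adenine, then sorted into GFP/RFP bins for Illumina sequencing. Variants needed ≥100 reads and ≥30 cells.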
row,Variant,nonsense suppression
1,A31G C82U,0.25
2,U58G C77U,≤ 0.026
3,G28A U63A C68G U70A G85C,≤ 0.026
4,A9G U22A,0.212
5,G66A G78A,0.0402
6,G7A A13U U58G G86C,≤ 0.026
7,C5G U76G,≤ 0.026
8,A31G C34G U76G,≤ 0.026
9,G7C G10A C68G,≤ 0.026
10,A13C C75A,1.09
11,U16C C83G G86A A87G,≤ 0.026
12,G15C G26U U57C G78C,≤ 0.026
13,A9G C11U,0.0313
14,G61A A87U,0.181
15,A9C A13U A60U,1.16
16,U8A A30U,0.0393
17,G15A G26U,≤ 0.026
18,A13U G28C,0.227
19,U17G A24U,0.159
20,A60G G85U,0.138
21,G85A A87U,0.19
22,U4C G7U,0.202
23,A14G G28U G78C,≤ 0.026
24,A30U C77U,≤ 0.026

row,Variant,nonsense suppression
1,U17A G78A,0.449
2,C3U G61A,0.198
3,G15A C80U,0.167
4,G7C C11G C79A,≤ 0.026
5,A23G C29U,0.142
6,A30U A31U C80A,≤ 0.026
7,C1U C34U G85C,≤ 0.026
8,C3G A24C A31C,≤ 0.026
9,C12G C68G G69U A89U,0.0702
10,G6C A9U G65U G85C,≤ 0.026
11,C12A A24C,0.035
12,G6U C81A,≤ 0.026
13,U22C,1
14,G18U U20C U76G,0.264
15,U4C G59A,≤ 0.026
16,C27G G28A,≤ 0.026
17,C3U G78A,0.0608
18,U55G A89U,≤ 0.026
19,G28U U76A,≤ 0.026
20,G19A G26U C27G,≤ 0.026
21,U20G C56U,0.148
22,A9G G84U,0.0539
23,G61C A87U,0.3
24,G59C G61C,≤ 0.026

row,Variant,nonsense suppression
1,U4C U71C,≤ 0.026
2,C3G U20G G69A U70C,≤ 0.026
3,C68A C75A,0.0286
4,G25C A54U,0.0708
5,C3G A74G,≤ 0.026
6,C29U A33U,0.0316
7,U2C G6U C29U,≤ 0.026
8,U63C A74G,0.0264
9,C1A C5G A13G G18C A54U G65C,≤ 0.026
10,C29U G73A,0.238
11,U16C U17G,1.07
12,U8G G88A,0.228
13,C12U A54U,0.229
14,A14U G86A,≤ 0.026
15,A33G A87U G88U,≤ 0.026
16,G69C C77G,≤ 0.026
17,G28C,1.17
18,U4A A54U,0.191
19,A23C U58G C64G,≤ 0.026
20,A33U C34U,≤ 0.026
21,G18U U20G G65C G66C,≤ 0.026
22,A24C C75G,1.11
23,U4C C11A A33G A74U,≤ 0.026
24,C3G C77A C83A,≤ 0.026

row,Variant,nonsense suppression
1,C1U G85C A89C,≤ 0.026
2,A54C G67U,≤ 0.026
3,A14G A87U,≤ 0.026
4,A24U G84C,0.107
5,U21C U63G,0.805
6,A13C G66C,≤ 0.026
7,A24U C75U C81U,≤ 0.026
8,A31G U63G,0.0741
9,C5U G19C U35A A89G,≤ 0.026
10,A24C G73C G84C,≤ 0.026
11,U4A U17A,0.174
12,C5U C83G,≤ 0.026
13,U58G G66U C75A,≤ 0.026
14,G61C G65A C68U,≤ 0.026
15,U63A C82U,0.178
16,C1A G19U U55A,≤ 0.026
17,C1U G6A C64G,≤ 0.026
18,A24U U63C,0.0344
19,U4C A13G,0.774
20,U76C G78U,0.0507
21,U4C C29U,1.03
22,A9C G73A,0.215
23,U22C A87G,0.724
24,C5A U63A G66C,≤ 0.026

row,Variant,nonsense suppression
1,A54U U63A,0.864
2,U21G G78U,0.034
3,C11U C27G A74G,≤ 0.026
4,U2C U17A,0.0435
5,G26A C27A,≤ 0.026
6,A33G U57A U76C,≤ 0.026
7,U63A G85A,1.09
8,G25A G59C U63C,≤ 0.026
9,U2A G65C,≤ 0.026
10,C81U G84U,0.065
11,U4A A9G G73U C77G G86U,≤ 0.026
12,U16G U76G G86C,≤ 0.026
13,C12A A33G G67U,≤ 0.026
14,C3A U20C U55C,≤ 0.026
15,A9U A60U,0.0653
16,C1A U21C G73A,≤ 0.026
17,G28A C29U,1.15
18,U20C G86A,≤ 0.026
19,C1G A33G U55C U71G G78C,≤ 0.026
20,U17A G28A G85A,1.02
21,U58C U63C,0.144
22,C29U U63C G85A,0.849
23,A24C G28C,0.201
24,A9G G73A,0.12

row,Variant,nonsense suppression
1,U22C C29U G61A,0.386
2,G25U G61A C82G G88U,≤ 0.026
3,C75A C80G,≤ 0.026
4,C11G U20C G25U U63G C75A G78C,≤ 0.026
5,U2A C80U,0.0354
6,C1G U8G U63C G73U,≤ 0.026
7,C3G A54C,0.0677
8,G59C U63A G66A C68U C72A,≤ 0.026
9,C1U G7C G69C G85C,≤ 0.026
10,G15A G61C,0.034
11,A24G C29U,0.0384
12,C11U U70G C79A,≤ 0.026
13,C5U G66U G78A,≤ 0.026
14,A13U C29U,0.751
15,U16A A62G U76G,≤ 0.026
16,U4G A24C,0.134
17,G7U G32A A60C A74G,≤ 0.026
18,A9C C75A G88A,≤ 0.026
19,U2G A74C,≤ 0.026
20,C5U A62C G65C U70G U71A,≤ 0.026
21,C3U C72G,≤ 0.026
22,C27A U55G G61A C83G,≤ 0.026
23,C11U G18U A60G,≤ 0.026
24,C5G G6C A9C A89C,≤ 0.026

row,Variant,nonsense suppression
1,A13G C29G G61U U70G,≤ 0.026
2,U2A A13U,0.0284
3,A14U G18U A23U C27G,≤ 0.026
4,C75A G78A,0.698
5,A9G A13U A74C,≤ 0.026
6,U2G C83G,≤ 0.026
7,U17C A33G,0.0608
8,A23G U55C,0.0273
9,A14U A24C,0.0284
10,U70G C82G,≤ 0.026
11,U16C U21C A31U,0.204
12,A24U A87G,0.147
13,C3U A23U A30C,≤ 0.026
14,U20G G85C,0.0271
15,C3U U21G G85C,0.417
16,G6A C79U G88C,≤ 0.026
17,U22G G25U G66U,≤ 0.026
18,G59U G88A,≤ 0.026
19,G10C G19U C64G,≤ 0.026
20,U16C G28A,1.06
21,C29U G86C,0.0331
22,U20G C29U,1.12
23,A24U A62C,≤ 0.026
